Data as given in ChEMBL document CHEMBL1125336, “New bronchodilators. 1. 1,5-Substituted 1H-imidazo[4,5-c]quinolin-4(5H)-ones” (J Med Chem, 1992).

Key:
[1] = species: Cavia porcellus; assay: Inhibition of the Schulz-Dale (SD) reaction-induced contraction in trachea of guinea pig; format: functional
Summary of the method: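 Tracheal zig-zag strips from passively sensitized guinea pigs, equilibrated 1 h in Krebs-Henseleit under 95% O2-5% CO2 at 37 °C. Contraction induced by OA at 10 µg/mL final bath concentration. Drug added cumulatively at 7-min intervals once contraction reached plateau; isotonic recording, relaxation scaled to papaverine maximum. Triplicate curves with 4–5 concentrations; IC50 by logit-log fit.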

[2] = system: Cavia porcellus; assay: Effect on collapse time of antigen-induced bronchospasm in passively sensitized guinea pigs (at 25 mg/kg, po).MCT for untreated animals is 254+/-18.; format: functional
[3] = system: Cavia porcellus; assay: Effect on collapse time of antigen-induced bronchospasm in passively sensitized guinea pigs (at 50 mg/kg, po).MCT for untreated animals is 254+/-18.; format: functional
[4] = system: Mus musculus; assay: Acute lethal toxicity (minimum lethal dose; MLD, po) in mice.; format: organism-based; settings: in vivo
Summary of the method: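 Male dd mice (20–25 g), n = 3 per dose, given compound orally. Deaths observed for 7 days; MLD taken as the dose killing at least one mouse.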

[5] = system: Cavia porcellus; assay: Effect on heart rate 5(mins) after intravenous administration in anesthetized guinea pigs after intravenous administration of 3 mg/kg; format: functional
Summary of the method: (§1)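 Male guinea pigs anesthetized with pentobarbital sodium (50 mg/kg ip), ventilated via tracheotomy with room air (60/min, 10 mL/kg). Left-ventricular cannula via left common carotid to a pressure transducer for LVP and LV dP/dtmax; heart rate triggered by LVP. Drug given iv through the left jugular vein, vehicle PEG 400 diluted with saline. Change expressed as % of pretreatment value; mean ± SEM, n = 5.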

[6] = system: Cavia porcellus; assay: Effect on collapse time of antigen-induced bronchospasm in passively sensitized guinea pigs (at 25 mg/kg, po). MCT for untreated animals is 254+/-18; format: functional
[7] = system: Cavia porcellus; assay: Effect on heart rate 1(mins) after intravenous administration in anesthetized guinea pigs after intravenous administration of 3 mg/kg; format: functional; summary of the method: as §1
[8] = species: Cavia porcellus; assay: Inhibitory effect on spasmogen (leukotriene, LTD4) induced contraction of guinea pig tracheal strips.; format: functional; settings: Trachea
Summary of the method: (§2)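 Zig-zag tracheal strips from normal guinea pigs, equilibrated 1 h in Krebs–Henseleit (95% O2/5% CO2, 37 °C). Contracted with carbachol 3 × 10⁻⁶ mol final, histamine 3 × 10⁻⁵ mol, or LTD4 50 µg/mL. Drug added cumulatively every 7 min after the plateau; isotonic recording. IC50 for 50% relaxation by least-squares regression.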

[9] = species: Cavia porcellus; assay: Inhibitory effect on spasmogen (histamine) induced contraction of guinea pig tracheal strips.; format: functional; settings: Trachea; summary of the method: as §2
[10] = system: Cavia porcellus; assay: Effect on left ventricular dP/dtmax 1(mins) after intravenous administration in anesthetized guinea pigs after a intravenous administration of 3 mg/kg; format: functional, Heart left ventricle; summary of the method: as §1
[11] = system: Cavia porcellus; assay: Effect on left ventricular dP/dtmax 5(mins) after intravenous administration in anesthetized guinea pigs after a intravenous administration of 3 mg/kg; format: functional, Heart left ventricle; summary of the method: as §1
[12] = system: Cavia porcellus; assay: Effect on left ventricular dP/dtmax 3(mins) after intravenous administration in anesthetized guinea pigs after a intravenous administration of 3 mg/kg; format: functional, Heart left ventricle; summary of the method: as §1
[13] = system: Cavia porcellus; assay: Effect on heart rate 3(mins) after intravenous administration in anesthetized guinea pigs after intravenous administration of 3 mg/kg; format: functional; summary of the method: as §1
[14] = species: Cavia porcellus; assay: Inhibitory effect on spasmogen (carbachol) induced contraction of guinea pig tracheal strips.; format: functional; settings: Trachea; summary of the method: as §2
[15] = system: Cavia porcellus; assay: Effect on left ventricular dP/dtmax 0(mins) after intravenous administration in anesthetized guinea pigs after a intravenous administration of 3 mg/kg; format: functional, Heart left ventricle; summary of the method: as §1
[16] = system: Cavia porcellus; assay: Effect on heart rate 0(mins) after intravenous administration in anesthetized guinea pigs after intravenous administration of 3 mg/kg; format: functional; summary of the method: as §1
[17] = system: Cavia porcellus; assay: Effect of the compound (peroral administration) on anaphylactic bronchoconstriction in passively sensitized guinea pigs.; format: functional; settings: Lung, po
Summary of the method: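 Male Hartley guinea pigs (350–450 g) passively sensitized ip with rabbit anti-OA serum 16–24 h before. Urethane-anesthetized, gallamine-paralysed, ventilated. Air overflow (Konzett–Rössler) after OA 5 mg/kg iv. Compound suspended in 0.3% Tween 80, given orally 1 h before challenge. ED50 by linear regression of AUC versus log dose.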

[18] = system: Cavia porcellus; assay: Effect of the compound (intravenous administration) on anaphylactic bronchoconstriction in passively sensitized guinea pigs.; format: functional; settings: Lung
Summary of the method: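 Male Hartley guinea pigs (350–450 g) passively sensitized ip with rabbit anti-OA serum 16–24 h before. Urethane anesthesia (1.5 g/kg ip), gallamine 10 mg/kg iv, ventilated 60–70 strokes/min. Konzett–Rössler air overflow after OA challenge 5 mg/kg iv. Compound in PEG 400 diluted with saline, given iv 90 s after challenge. ED50 by linear regression of AUC versus log dose.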

[19] = system: Cavia porcellus; assay: Effect on left ventricular dP/dtmax 0(mins) after intravenous administration in anesthetized guinea pigs.; format: functional, Heart left ventricle
Summary of the method: (§3)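 Male guinea pigs under pentobarbital (50 mg/kg ip), tracheotomy, room-air ventilation at 60/min, 10 mL/kg. Carotid cannula advanced into the left ventricle to read LVP and LV dP/dtmax; heart rate triggered from LVP. Single 3 mg/kg iv dose via jugular vein. Values are percent of pretreatment, n = 5.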

[20] = system: Cavia porcellus; assay: Effect on heart rate 5(mins) after intravenous administration in anesthetized guinea pigs; format: functional; summary of the method: as §3
[21] = system: Cavia porcellus; assay: Effect on left ventricular dP/dtmax 1(mins) after intravenous administration in anesthetized guinea pigs.; format: functional, Heart left ventricle; summary of the method: as §3
[22] = system: Cavia porcellus; assay: Effect on heart rate 1(mins) after intravenous administration in anesthetized guinea pigs.; format: functional; summary of the method: as §3
[23] = system: Cavia porcellus; assay: Effect on left ventricular dP/dtmax 3(mins) after intravenous administration in anesthetized guinea pigs; format: functional, Heart left ventricle; summary of the method: as §3
[24] = system: Cavia porcellus; assay: Effect on left ventricular dP/dtmax 5(mins) after intravenous administration in anesthetized guinea pigs; format: functional, Heart left ventricle; summary of the method: as §3
[25] = system: Cavia porcellus; assay: Effect on heart rate 3(mins) after intravenous administration in anesthetized guinea pigs; format: functional; summary of the method: as §3
[26] = system: Cavia porcellus; assay: Effect on heart rate 0(mins) after intravenous administration in anesthetized guinea pigs.; format: functional; summary of the method: as §3

Work on `CCCCCn1c(=O)c2ncn(C)c2c2ccccc21` yielded an IC50 [1] greater than 30 µM.

`CCCCn1c(=O)c2nc(-c3ccco3)n(C)c2c2ccccc21` gave an IC50 [1] greater than 30 µM.

`Cn1c(=O)c2nc[nH]c2n(C)c1=O.O` [THEOPHYLLINE] was tested, and the MCT [2] was 389 s and the IC50 [1] was 6.52 µM.

In the case of `CCCCn1c(=O)c2ncn(C)c2c2cc(C)ccc21`, the MCT [3] is reported as 356 s, the IC50 [1] is reported as 7.97 µM and the MLD [4] is reported as greater than 300 mg/kg.

Work on `CCCCn1c(=O)c2ncn(CC)c2c2ccccc21` yielded an IC50 [1] of 4.9 µM and an MLD [4] greater than 300 mg/kg.

In the case of `CCCCn1c(=O)c2ncn(C)c2c2ccc(Cl)cc21.Cl`, the MCT [3] is reported as 289 s, the IC50 [1] is reported as 1.52 µM and the MLD [4] is reported as greater than 300 mg/kg.

With `C=CCCn1c(=O)c2ncn(C)c2c2ccccc21` the MCT [3] was 342 s, the IC50 [1] was 5.62 µM and the MLD [4] was 200 mg/kg.

`Cn1cnc2c(=O)n(CC(=O)O)c3ccccc3c21` gave an IC50 [1] greater than 30 µM.

In the case of `CCCCn1c(=O)c2ncn(C(C)C)c2c2ccccc21`, the MCT [2] is reported as 425 s, the IC50 [1] is reported as 2.6 µM and the MLD [4] is reported as greater than 300 mg/kg.

For `CCCCn1c(=O)c2nc(-c3ccccc3)n(C)c2c2ccccc21`, the IC50 [1] was greater than 30 µM.

`CCCCn1c(=O)c2ncn(Cc3ccccc3)c2c2ccccc21` showed an IC50 [1] greater than 30 µM.

Molecule `CCCCn1c(=O)c2ncn(C)c2c2cc(OC)c(OC)cc21` has an IC50 [1] greater than 30 µM.

`CCn1c(=O)c2ncn(C)c2c2ccccc21` gave an IC50 [1] greater than 30 µM.

Work on `CCCCn1c2c(c3c(ncn3C)c1=O)CCCC2` yielded an IC50 [1] greater than 30 µM.

`CCCCn1cnc2c(=O)n(CCCC)c3ccccc3c21` was tested, and the MCT [3] was 504 s, the IC50 [1] was 5.47 µM and the MLD [4] was greater than 300 mg/kg.

`CCCCn1c(=O)c2ncn(-c3ccccc3)c2c2ccccc21` gave an IC50 [1] greater than 30 µM.

Work on `Cn1cnc2c(=O)n(Cc3ccco3)c3ccccc3c21` yielded an IC50 [1] greater than 30 µM.

Molecule `CCCCn1c(=O)c2ncn(C)c2c2c(C)cccc21` has an IC50 [1] greater than 30 µM.

With `CC(C)Cn1c(=O)c2ncn(C)c2c2ccccc21` the IC50 [1] was greater than 30 µM.

Work on `CCCCn1c(=O)c2nc(-c3ccc(OC)cc3)n(C)c2c2ccccc21` yielded an IC50 [1] greater than 30 µM.

`CCCCn1c(=O)c2nc(C)n(C)c2c2ccccc21` gave an IC50 [1] greater than 30 µM.

`CCCCn1c(=O)c2ncn(C)c2c2ccccc21` showed a Heart rate [5] of 101%, an MCT [6] of 342 s and a Heart rate [7] of 98.5%. For the same molecule, the IC50 [8] was 9.19 µM, the IC50 [9] was 2.12 µM and the “LV dP/dtmax” value [10] was 91.6%. The “LV dP/dtmax” value [11] was 99.4%, the “LV dP/dtmax” value [12] was 98.9% and the Heart rate [13] was 101%. For the same molecule, the IC50 [14] was 27.2 µM, the IC50 [1] was 0.25 µM and the “LV dP/dtmax” value [15] was 100%. It also gave a Heart rate [16] of 100%, an ED50 [17] of 44.9 mg/kg and an ED50 [18] of 0.42 mg/kg. For the same molecule, the MLD [4] was greater than 300 mg/kg.

With `CCCCn1c(=O)c2nnn(C)c2c2ccccc21` the MCT [3] was 296 s, the IC50 [1] was 1.58 µM and the MLD [4] was greater than 300 mg/kg.

With `CCCCn1c(=O)c2ncn(CCC)c2c2ccccc21` the IC50 [1] was 3.99 µM and the MLD [4] was greater than 300 mg/kg.

Work on `CCCn1c(=O)c2ncn(C)c2c2ccccc21` yielded an IC50 [1] of 10.7 µM and an MLD [4] of 300 mg/kg.

In the case of `CCCCn1c(=O)c2nc(O)n(C)c2c2ccccc21`, the IC50 [1] is reported as greater than 30 µM.

In the case of `Cn1c(=O)c2[nH]cnc2n(C)c1=O.Cn1c(=O)c2[nH]cnc2n(C)c1=O.NCCN` [AMINOPHYLLINE], the IC50 [8] is reported as 23.6 µM, the LV [19] is reported as 100% and the Heart rate [20] is reported as 105%. For the same molecule, the LV [21] was 125%, the Heart rate [22] was 108% and the IC50 [9] was 33.2 µM. It also gave an LV [23] of 117%, an IC50 [14] of 37.7 µM and an LV [24] of 116%. The Heart rate [25] was 105%, the IC50 [1] was 16.7 µM and the ED50 [17] was 51.7 mg/kg. It also gave an ED50 [18] of 7.8 mg/kg and a Heart rate [26] of 100%.

For `Cn1cnc2c(=O)n(C3CCCC3)c3ccccc3c21`, the IC50 [1] was 6.58 µM and the MLD [4] was 300 mg/kg.

Work on `Cn1cnc2c(=O)n(Cc3ccccc3)c3ccccc3c21` yielded an IC50 [1] greater than 30 µM.

In the case of `CCCCn1c(=O)c2ncn(C)c2c2cc(Cl)ccc21`, the IC50 [1] is reported as greater than 30 µM.

`Cn1cnc2c(=O)n(C)c3ccccc3c21` was tested, and the IC50 [1] was greater than 30 µM.

`COCCn1c(=O)c2ncn(C)c2c2ccccc21` showed an IC50 [1] greater than 30 µM.

`CCCCn1c(=O)c2nc(-c3ccc(Cl)c(Cl)c3)n(C)c2c2ccccc21` gave an IC50 [1] greater than 30 µM.

`CCCCn1c(=O)c2nc(S)n(C)c2c2ccccc21` gave an IC50 [1] of 8.2 µM and an MLD [4] greater than 300 mg/kg.
